Assay results published in ChEMBL document CHEMBL4732139, “Novel N-Methylated Cyclodepsipeptide Prodrugs for Targeted Cancer Therapy” (J Med Chem, 2021).
pIC50: −log10 of the molar value. Activity calls are given as the source filed them. The rule behind the calls is not given here. Where a SMILES comes first, the peptide text is derived from it. Bridges are numbered along the chain shown (N, C = ends). [ ]: non-standard residue; d: D form. The star is where a group is joined. NMe2Val = CC(C)[C@@H](C(=O)*)N(C)C; NMeI = CC[C@H](C)[C@H](NC)C(=O)O; NMeT = CN[C@H](C(=O)O)[C@@H](C)O; NMeL = CN[C@@H](CC(C)C)C(=O)O; dHiv = CC(C)[C@@H](O)C(=O)O; NMeA = CN[C@@H](C)C(=O)O; dNMeA = CN[C@H](C)C(=O)O

Tests used:
[1] = tested on: BT-549; assay: Cytotoxicity in human BT-549 cells assessed as reduction in cell viability incubated for 48 hrs by CCK8 assay; type: functional, cell-based
Method in brief: (§1)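 Cells grown in high-glucose DMEM with 10% FBS and penicillin/streptomycin at 37 °C, 5% CO₂. 3000−4000 cells/well seeded and preincubated overnight. Treated with a concentration gradient in quadruplicate for 48 h. Medium then replaced with 10% CCK-8 in fresh medium for 1 h at 37 °C, A450 read. IC50 from log(inhibitor)-response fit, mean SD of three independent experiments.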

[2] = tested on: A549; assay: Cytotoxicity in human A549 cells assessed as reduction in cell viability incubated for 48 hrs by CCK8 assay; type: functional, cell-based; method in brief: as §1
[3] = tested on: BT-549; assay: Cytotoxicity in human BT-549 cells assessed as reduction in cell viability incubated for 72 hrs by CCK8 assay; type: functional, cell-based
Method in brief: (§2)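 CCK-8 viability assay with a 72 h treatment. Cells seeded at 3000−4000/well and preincubated overnight. Concentration gradient applied in quadruplicate. Then 10% CCK-8 for 1 h at 37 °C and A450 read. IC50 by log(inhibitor)-response fitting.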

[4] = tested on: A549; assay: Cytotoxicity in human A549 cells assessed as reduction in cell viability incubated for 72 hrs by CCK8 assay; type: functional, cell-based; method in brief: as §2
[5] = Toxicity in Balb/c mouse assessed as induction of weight loss at 1 mg/kg, iv dosed every 2 days and measured on day 3; type: organism-based; settings: in vivo, 72 h, time 3 day
Method in brief: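 In vivo tolerability in six-week-old male Balb/c nude mice (n = 3 per group). Compounds were given intravenously every 2 days at various dosages, and body weight was followed over time.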

[6] = Stability in PBS at 37 degC assessed as parent intact compound remaining level at 50 uM after 24 hrs by RP-HPLC analysis; type: physicochemical; settings: read-out: Stabilty
Method in brief: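 50 μM compound in 10% DMSO/PBS without DTT or cathepsin B at 37 °C. Sampled at 0, 4, 8, 12 and 24 h and analyzed by RP-HPLC (C18, 10−100% CH₃CN/0.1% TFA over 20 min). Three repeats.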

[7] = Drug metabolism in PBS at 37 degC assessed as metabolite-1a formation at 50 uM in presence of DTT after 30 mins by RP-HPLC analysis
Method in brief: (§3)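 50 μM conjugate (from 2 mM DMSO stock) in 10% DMSO/PBS with 150 μM DTT (final) at 37 °C. Aliquots taken at 30, 60 and 90 min for RP-HPLC: C18, 10−100% CH₃CN over 20 min in 0.1% TFA water, 0.5 mL/min, detection at 220 and 254 nm. Three repeats.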

[8] = Drug metabolism in PBS at 37 degC assessed as metabolite-1a formation at 50 uM in presence of DTT after 30 to 90 mins by RP-HPLC analysis; settings: time 30-90 min; method in brief: as §3
[9] = Drug metabolism in PBS at 37 degC assessed as parent compound disappearance at 50 uM in presence of DTT after 90 mins by RP-HPLC analysis; method in brief: as §3
[10] = tested on: BT-549; assay: Cytotoxicity in human BT-549 cells assessed as reduction in cell viability incubated for 48 hrs in absence of GSH-OEt by CCK8 assay; type: functional, cell-based; settings: BT-549, 48 h; method in brief: as §1
[11] = tested on: A549; assay: Cytotoxicity in human A549 cells assessed as reduction in cell viability incubated for 48 hrs in absence of GSH-OEt by CCK8 assay; type: functional, cell-based; settings: A549, 48 h; method in brief: as §1
[12] = tested on: A549; assay: Cytotoxicity in human A549 cells assessed as reduction in cell viability incubated for 48 hrs in presence of GSH-OEt by CCK8 assay; type: functional, cell-based; settings: A549, 48 h
Method in brief: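 A549 cells preincubated 2 h with 1 mM GSH-OEt, then exposed to compound for 48 h. Viability by CCK-8. Remaining steps: overnight-seeded cells (3000−4000/well), quadruplicate wells, 10% CCK-8 for 1 h at 37 °C, A450. IC50 by log(inhibitor)-response fit, mean of triplicate.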

[13] = Toxicity in Balb/c mouse assessed as induction of weight loss at 5 mg/kg, iv dosed every 2 days for total 10 times and measured on day 21; type: organism-based; settings: in vivo, 504 h, time 21 day
Method in brief: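 Six-week male Balb/c nude mice, n = 3 per group, given various doses by i.v. injection every 2 days. Body weight monitored.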

[14] = Toxicity in Balb/c mouse xenografted with human A549 cells assessed as induction of weight loss at 5 mg/kg, iv dosed every 2 days for total 10 times and measured on day 21; type: organism-based; settings: in vivo, 504 h, time 21 day
Method in brief: (§4)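 Six-week male Balb/c nude mice; 1 × 10⁷ A549 cells washed in cold PBS, suspended in serum-free high-glucose DMEM, injected s.c. in right flank. At ~50 mm³ (L × W × 1/2 W), randomized into two groups, n = 7 each. 5 mg/kg in 10% DMSO/PBS (1 mg/mL) given i.v. via tail vein every 2 days ×10. Vehicle control 10% DMSO/PBS. Tumor size and body weight measured before each injection. Tumors excised and weighed at end.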

[15] = Toxicity in Balb/c mouse xenografted with human A549 cells assessed as induction of side effect at 5 mg/kg, iv dosed every 2 days for total 10 times and measured on day 21; type: organism-based; settings: in vivo; method in brief: as §4
[16] = tested on: A549; assay: Antitumor activity against human A549 cells xenografted in Balb/c mouse assessed as reduction in tumor size at 5 mg/kg, iv dosed every 2 days for total 10 times and measured on day 21; type: functional, organism-based; settings: time 21.0 day; method in brief: as §4
[17] = tested on: A549; assay: Antitumor activity against human A549 cells xenografted in Balb/c mouse assessed as reduction in tumor growth at 5 mg/kg, iv dosed every 2 days for total 10 times and measured on day 21; type: functional, organism-based; settings: time 21.0 day; method in brief: as §4
[18] = tested on: A549; assay: Antitumor activity against human A549 cells xenografted in Balb/c mouse assessed as reduction in tumor mass at 5 mg/kg, iv dosed every 2 days for total 10 times and measured on day 21 relative to untreated control; type: functional; settings: time 21 day; method in brief: as §4

Row | remaining at 24 h, 50 µM [6] [%] | Compound | pIC50 ([1]; Homo sapiens, BT-549, 48 h, read-out: IC50) | pIC50 ([2]; Homo sapiens, A549, 48 h, read-out: IC50) | Activity [3] | Activity [4] | Activity [5] | Drug metabolism [7] | Drug metabolism [8] | Drug metabolism [9] [%] | pIC50 [10] | pIC50 [11] | pIC50 [12] | Activity [13] | Activity [14] | Activity [15] | Activity [16] | Activity [17] | fold change (FC) [18] | IC50 ([1]; bt-549) | IC50 ([2]; a549)
1 |  | CC[C@H](C)[C@H]1C(=O)N[C@@H](C)C(=O)N(C)[C@@H](CC(C)C)C(=O)N[C@@H](Cc2ccc(OC)cc2)C(=O)N(C)[C@H](C)C(=O)O[C@H](C)[C@H](N(C)C(=O)[C@H](CC(C)C)N(C)C(=O)[C@H](C)N(C)C(=O)[C@H](OC(=O)[C@H](C(C)C)N(C)C)C(C)C)C(=O)N(C)[C@@H](C)C(=O)N1C (NMe2Val-[dHiv][NMeA][NMeL][NMeT][NMeA][NMeI]A[NMeL]Y(Me)[dNMeA]; ester 4-C) | 7.74 | 7.72 | Active | Active | Toxic |  |  |  |  |  |  |  |  |  |  |  |  |  | 
2 | > 90 | CC[C@H](C)[C@H]1C(=O)N[C@@H](C)C(=O)N(C)[C@@H](CC(C)C)C(=O)N[C@@H](Cc2ccc(OC)cc2)C(=O)N(C)[C@H](C)C(=O)O[C@H](C)[C@H](N(C)C(=O)[C@H](CC(C)C)N(C)C(=O)[C@H](C)N(C)C(=O)[C@H](OC(=O)[C@H](C(C)C)[N+](C)(C)Cc2ccc(NC(=O)OCCSSCCn3cc(CCC(=O)NCCCC[C@@H]4NC(=O)[C@@H](Cc5ccc(O)cc5)NC(=O)[C@H](CC(=O)O)NC(=O)CNC(=O)[C@H](CCCNC(=N)N)NC4=O)nn3)cc2)C(C)C)C(=O)N(C)[C@@H](C)C(=O)N1C.O=C([O-])C(F)(F)F |  |  | Active | Active |  | Metabolite detected | Metabolite detected | 100 | 6.51 | 6.58 | 7.69 | Non-Toxic | Non-Toxic | Non-Toxic | Active | Active | 4 |  | 
3 |  | C#CCCC(=O)NCCCC[C@@H]1NC(=O)[C@@H](Cc2ccc(O)cc2)NC(=O)[C@H](CC(=O)O)NC(=O)CNC(=O)[C@H](CCCNC(=N)N)NC1=O |  |  | inactive | inactive |  |  |  |  |  |  |  |  |  |  |  |  |  | Not Active | Not Active
